Activity calls are given as the source filed them. The calls are words filed in the database; no cut-off is given here.
Assays:
PC-3 [1] = assay: Cytotoxicity against human PC3 cells assessed as reduction in cell viability at 3 to 10 uM pretreated with NAC for 2 hrs followed by compound addition and measured after 72 hrs by MTT assay; assay type: functional, cell-based
Method in brief: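 PC-3 cells in 96-well plates pretreated 2 h with N-acetyl cysteine (20 μM), then exposed to 3 or 10 μM test agent for 72 h. Viability read by MTT as in the standard protocol, absorbance 570 nm, relative to DMSO control. Three separate experiments.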

PC-3 [2] = assay: Induction of apoptosis in human PC3 cells assessed as upregulation of Bax expression measured after 72 hrs by Western blot analysis; assay type: functional, cell-based
Method in brief: (§1)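 Western blot: PC-3 seeded 1.25 × 10^5/well, exposed to 0.1–10 μM for 72 h. Lysed in 2× SDS buffer and sonicated; 20–25 μg protein run on 12% SDS gel, transferred to PVDF, blocked in 5% BSA/TBST. Primary antibodies overnight, secondary 1 h; ECL detection, β-actin loading control.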

MDA-MB-231 [3] = assay: Anticancer activity against human MDA-MB-231 cells assessed as reduction in cell viability measured after 72 hrs by MTT assay; assay type: functional, cell-based; conditions: MDA-MB-231, 72 h
LNCaP = assay: Anticancer activity against human LNCAP cells assessed as cell viability measured after 72 hrs by MTT assay (reference value: 100 +/- 5.0 %); assay type: functional; design: concentration or dose not given beside the values
PC-3 [4] = assay: Anticancer activity against human PC3 cells assessed as cell viability measured after 72 hrs by MTT assay (reference value: 100 +/- 18.8 %); assay type: functional; design: concentration or dose not given beside the values
PC-3 [5] = assay: Anticancer activity against human PC3 cells assessed as reduction in cell viability measured after 72 hrs by MTT assay; assay type: functional, cell-based; conditions: PC-3, 72 h
PC-3 [6] = assay: Induction of cell death in human PC3 cells at 3 uM measured after 72 hrs by propidium iodide staining based flow cytometry analysis (reference value: 0.5 %); assay type: functional
Method in brief: (§2)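 PC-3 cells in six-well plates exposed to 3 or 10 μM for 72 h, 0.1% DMSO vehicle as control; cells harvested, PBS-washed, stained with propidium iodide (5 μg/mL) 20 min at 4 °C; percentage dead cells read by flow cytometry; t-test against vehicle.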

MDA-MB-231 [7] = assay: Anticancer activity against human MDA-MB-231 cells assessed as cell viability measured after 72 hrs by MTT assay (reference value: 100 +/- 20.0 %); assay type: functional; design: concentration or dose not given beside the values
PC-3 [8] = assay: Induction of apoptosis in human PC3 cells assessed as decrease in mitochondrial membrane potential at 3 to 10 uM after 48 hrs by JC-1 staining based fluorescence microscopy analysis; assay type: functional, cell-based
Method in brief: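 PC-3 cells exposed to 3 or 10 μM for 48 h, then stained with JC-1 (10 μM) for 30 min in the dark. Mitochondrial potential judged by red/green fluorescence under a fluorescence microscope.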

PC-3 [9] = assay: Induction of apoptosis in human PC3 cells assessed as cell shrinkage at 3 to 10 uM after 72 hrs by phase contrast microscopy; assay type: functional, cell-based
Method in brief: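 PC-3 cells in exponential growth exposed to 3 or 10 μM for 72 h, washed gently with PBS, and apoptotic morphology recorded by phase-contrast microscopy.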

PC-3 [10] = assay: Antimetastatic activity against human PC3 cells assessed as inhibition of MMP-2 at 3 to 10 uM measured after 48 hrs by gelatin zymography; assay type: functional, cell-based
Method in brief: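 PC-3 monolayers scratched, then treated with 3 or 10 μM for 48 h in serum-containing medium, then 24 h in serum-free medium. Conditioned medium run non-reduced on 7.5% SDS-PAGE containing gelatin 4 mg/mL. Gel washed in 2.5% Triton X-100, incubated 24 h at 37 °C in Tris pH 7.5 with CaCl2/ZnCl2, Coomassie stained; lysis seen as clear bands.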

PC-3 [11] = assay: Antimigratory activity against human PC3 cells assessed as reduction in cell migration at 3 to 10 uM measured after 48 hrs by transwell assay; assay type: functional, cell-based
Method in brief: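 Transwell migration through 8.0 μm polycarbonate membranes: 40,000 PC-3 cells in serum-free medium in the upper chamber with 3 or 10 μM; RPMI-1640 with 10% FBS below. After 48 h, non-migrated cells swabbed off. Migrated cells fixed in 75% ethanol for 10 min, Hoechst stained and counted per field versus DMSO.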

PC-3 [12] = assay: Antimigratory activity against human PC3 cells assessed as reduction in cell migration at 3 to 10 uM measured upto 24 hrs by scratch wound healing assay; assay type: functional, cell-based
Method in brief: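 Wound healing: PC-3 seeded 3 × 10^5/well, grown to a monolayer at 37 °C, 5% CO2. Scratch made with a pipette tip, detached cells washed off, then 3 or 10 μM added.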

PC-3 [13] = assay: Cell cycle arrest in human PC3 cells assessed as accumulation at S phase at 10 uM measured after 48 hrs by RNase/propidium iodide staining based flow cytometry analysis (reference value: 22.40 %); assay type: functional
PC-3 [14] = assay: Induction of cell death in human PC3 cells at 10 uM measured after 72 hrs by propidium iodide staining based flow cytometry analysis (reference value: 0.5 %); assay type: functional; method in brief: as §2
PC-3 [15] = assay: Cell cycle arrest in human PC3 cells assessed as accumulation at G2/M phase at 10 uM measured after 48 hrs by RNase/propidium iodide staining based flow cytometry analysis (reference value: 34.95 %); assay type: functional
PC-3 [16] = assay: Induction of apoptosis in human PC3 cells assessed as nuclear condensation at 3 to 10 uM after 72 hrs by Hoechst 33342 staining based fluorescence microscopy; assay type: functional, cell-based
Method in brief: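 PC-3 cells treated 72 h with 3 or 10 μM, stained with Hoechst 33342 for 15 min at room temperature in the dark, washed with PBS, and nuclei examined by fluorescence microscopy for condensation.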

HepG2 = assay: Anticancer activity against human HepG2 cells assessed as reduction in cell viability measured after 72 hrs by MTT assay; assay type: functional, cell-based; conditions: HepG2, 72 h
PC-3 [17] = assay: Cell cycle arrest in human PC3 cells assessed as accumulation at S phase at 3 uM measured after 48 hrs by RNase/propidium iodide staining based flow cytometry analysis (reference value: 22.40 %); assay type: functional
A-431 = assay: Anticancer activity against human A431 cells assessed as reduction in cell viability measured after 72 hrs by MTT assay; assay type: functional, cell-based; conditions: A-431, 72 h
[18] = molecular target: Peptidyl-prolyl cis-trans isomerase NIMA-interacting 1 (Homo sapiens) (UniProt Q13526); assay: Inhibition of Pin1 in human PC3 cells assessed as downregulation of cyclin D1 measured after 72 hrs by Western blot analysis; assay type: cell-based
Method in brief: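 PC-3 cells (1.25×10^5 per well) exposed 72 h to 0.1, 0.3, 1, 3 or 10 μM; lysed in 2× SDS buffer, sonicated, BCA-quantified; 20-25 μg protein on 12% SDS gel, PVDF, 5% BSA block, primary antibody overnight, secondary 1 h; ECL detection, β-actin loading control.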

PC-3 [19] = assay: Downregulation of Pin1 in human PC3 cells harboring siRNA measured after 72 hrs by Western blot analysis; assay type: functional, cell-based
Method in brief: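 PC-3 cells (1.5 × 10^5/well) transfected with Pin1 siRNA (25 nM) using Lipofectamine RNAiMAX in Opti-MEM, alone or with test agent, for 72 h. Pin1 assessed by western blot with β-actin loading control.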

PC-3 [20] = assay: Induction of apoptosis in human PC3 cells assessed as decrease in pro-caspase-3 level after 72 hrs by Western blot analysis; assay type: functional, cell-based; method in brief: as §1
PC-3 [21] = assay: Downregulation of Pin1 expression in human PC3 cells at 3 to 10 uM measured after 72 hrs by Western blot analysis; assay type: functional, cell-based; method in brief: as §1

Peptidyl-prolyl cis-trans isomerase NIMA-interacting 1 (Homo sapiens), sequence (Q13526 whole entry): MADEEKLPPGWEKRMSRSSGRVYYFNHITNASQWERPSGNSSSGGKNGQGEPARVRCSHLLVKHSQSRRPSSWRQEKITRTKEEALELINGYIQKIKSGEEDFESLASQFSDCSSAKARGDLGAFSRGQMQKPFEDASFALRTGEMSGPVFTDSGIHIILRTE

COC(=O)Cc1ccc(S[C@@H]2O[C@@H]3O[C@@]4(C)CC[C@H]5[C@H](C)CC[C@@H]([C@H]2C)[C@@]35OO4)cc1
Activity (PC-3 [1]): inactive
Activity (PC-3 [2]): Dose-dependent effect
IC50 (MDA-MB-231 [3]): 9.03 µM
Activity (LNCaP): 38%
Activity (PC-3 [4]): 28%
IC50 (PC-3 [5]): 6.13 µM
Activity (PC-3 [6]): 26.3%
Activity (MDA-MB-231 [7]): 45%
Activity (PC-3 [8]): Active
Activity (PC-3 [9]): Active
inhibition (PC-3 [10]): Dose-dependent effect
Activity (PC-3 [11]): Active
Activity (PC-3 [12]): Active
Activity (PC-3 [13]): 13.21%
Activity (PC-3 [14]): 28.9%
Activity (PC-3 [15]): 32.19%
Activity (PC-3 [16]): Active
IC50 (HepG2): 6.08 µM
Activity (PC-3 [17]): 13.26%
IC50 (A-431): 13.3 µM
inhibition [18]: Dose-dependent effect
Activity (PC-3 [19]): Active
Activity (PC-3 [20]): Dose-dependent effect
Activity (PC-3 [21]): Active
